# Assay results of several laboratories.
# Protocols differ between the studies behind these lines.
# VIPR1: Vasoactive intestinal polypeptide receptor 1 (VIPR1, Homo sapiens, UniProt P32241)
# SULT1B1: Sulfotransferase 1B1 (SULT1B1, Homo sapiens, UniProt O43704)
SMILES,target,assay,system,setting,measurement,value
CCN(CC)CCCC[C@H](NC(=O)[C@H](CC(C)C)NC(=O)[C@H](C)NC(=O)[C@H](Cc1ccccc1)NC(=O)c1ccc(C(C)(C)C)cc1)C(=O)N[C@@H](CO)C(=O)OC,VIPR1,"ligand displacement, radioligand",,10 µM,remaining binding,110%
Oc1c(Br)cc(Br)cc1Oc1ccc(Br)cc1Br,SULT1B1,"enzyme activity, substrate",,,Km,0.172 µM
O=[N+]([O-])c1cc[n+]([O-])c2ccccc12,"TcPGFS (Trypanosoma cruzi, UniProt Q8I6L9)","enzyme activity, inhibitor",,200 µM,remaining activity,76%
CN1CCN(c2cc(-c3ccncc3)c(-c3ccc4ccccc4c3)nn2)CC1,"Prokineticin receptor 1 (PROKR1, Homo sapiens, UniProt Q8TCW9)","calcium signal, agonist",PK-1,12.5 µM,activation,-0.3%
N=C(N)c1ccc2cc(OC(=O)c3ccc(N=C(N)N)cc3)ccc2c1,"Cathepsin S (CTSS, Homo sapiens, UniProt P25774)","enzyme activity, inhibitor",,10 µM,inhibition,8%
O=C(Nc1cccnc1)N1CCC(Cc2cccc(Oc3ccc(C(F)(F)F)cn3)c2)CC1,"Fatty-acid amide hydrolase 1 (Faah, Rattus norvegicus, UniProt P97612)","enzyme activity, inhibitor",,,kinact/KI,3900 M⁻¹ s⁻¹
COc1ncccc1-c1cnn2ccc(N3CCN(C(=O)OC(C)C)CC3)nc12,"Bone morphogenetic protein receptor type-1B (BMPR1B, Homo sapiens, UniProt O00238)","binding, competition with immobilised ligand",,1 µM,remaining binding,100%
CN(C)C(=O)COC(=O)Cc1ccc(OC(=O)c2ccc(NC(=N)N)cc2)cc1,"Dipeptidyl peptidase 3 (DPP3, Homo sapiens, UniProt Q9NY33)","enzyme activity, inhibitor",,10 µM,inhibition,8%
Nc1ncc(-c2nc(N3CCOCC3)nc(N3CCOCC3)n2)c(C(F)F)n1,"Uncharacterized serine/threonine-protein kinase SBK3 (SBK3, Homo sapiens, UniProt P0C264)","binding, competition with immobilised ligand",,10 µM,remaining binding,85%
COc1cc(Br)cc(Br)c1Oc1cc(Br)cc(Br)c1O,SULT1B1,"enzyme activity, substrate",,,Km,24.9 µM
Cc1nn(C)cc1-c1nc2c(N3CCN(Cc4ccc(Cl)cc4)CC3)c(Cl)cnc2[nH]1,"Wee1-like protein kinase 2 (WEE2, Homo sapiens, UniProt P0C1S8)","binding, competition with immobilised ligand",,1 µM,remaining binding,99%
O=C(Nc1cccnn1)N1CCN([C@@H]2CCOc3cc(C(F)(F)F)ccc32)CC1,VIPR1,cell-free assay,,20 µM,inhibition,-11%
